Calls of active or inactive are those of the source. The calls are words filed in the database; no cut-off is given here.
Columns and labels:
[1] = target: T1, 5-hydroxytryptamine receptor 1A (Homo sapiens, UniProt P08908); experiment: Displacement of [3H]8-OH-DPAT from human 5HT1A receptor expressed in EBNA gene-positive HEK293 cells after 120 mins; type: cell-based
T1 sequence (P08908 whole entry): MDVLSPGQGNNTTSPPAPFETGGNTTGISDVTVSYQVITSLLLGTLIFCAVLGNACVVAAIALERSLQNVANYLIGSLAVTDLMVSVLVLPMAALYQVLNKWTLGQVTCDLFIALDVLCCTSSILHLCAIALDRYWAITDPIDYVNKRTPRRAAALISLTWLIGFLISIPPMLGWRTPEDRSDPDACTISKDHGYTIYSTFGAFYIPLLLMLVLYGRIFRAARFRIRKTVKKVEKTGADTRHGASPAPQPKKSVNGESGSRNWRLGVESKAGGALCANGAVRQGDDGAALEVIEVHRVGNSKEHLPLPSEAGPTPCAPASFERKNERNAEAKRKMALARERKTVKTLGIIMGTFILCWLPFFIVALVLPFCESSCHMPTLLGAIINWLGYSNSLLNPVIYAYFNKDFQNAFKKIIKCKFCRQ
In short: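 Radioligand competition binding with [3H]-8-hydroxy-DPAT on membranes from transfected HEK-293 EBNA cells expressing h5-HT1AR. Buffer was 50 mM Tris-HCl, 0.5 mM MgSO4, pH 7.4. Ki was obtained from IC50 by the Cheng-Prusoff equation. Values are means ± SEM of 2–4 independent experiments, each run in triplicate.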

[2] = target: 5-hydroxytryptamine receptor 5A (Homo sapiens) (UniProt P47898); experiment: Binding affinity to human 5HT5A receptor at 1 uM by radioligand displacement assay
Sequence of 5-hydroxytryptamine receptor 5A (Homo sapiens) (P47898 whole entry): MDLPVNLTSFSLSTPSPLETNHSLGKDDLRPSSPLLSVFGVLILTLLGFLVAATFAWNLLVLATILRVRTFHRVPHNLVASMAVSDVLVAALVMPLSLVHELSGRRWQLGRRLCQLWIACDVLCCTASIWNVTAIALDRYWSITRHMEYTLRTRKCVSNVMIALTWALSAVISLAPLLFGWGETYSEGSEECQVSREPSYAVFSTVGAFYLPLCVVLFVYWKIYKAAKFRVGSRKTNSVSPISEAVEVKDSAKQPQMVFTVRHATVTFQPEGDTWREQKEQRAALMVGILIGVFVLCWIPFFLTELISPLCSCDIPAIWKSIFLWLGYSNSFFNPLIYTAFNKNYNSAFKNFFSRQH
In short: (§1)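 Selectivity screen by radioligand binding at the 5-HT2A, 5-HT4e, 5-HT5a, 5-HT6 and 5-HT7 receptors. Test compound was used at a single concentration of 1 μM. Read-out was percent displacement of the corresponding radioligand.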

[3] = target: 5-hydroxytryptamine receptor 4 (Homo sapiens) (UniProt Q13639); experiment: Binding affinity to human 5-HT4e receptor at 1 uM by radioligand displacement assay; in short: as §1
Sequence of 5-hydroxytryptamine receptor 4 (Homo sapiens) (Q13639 whole entry): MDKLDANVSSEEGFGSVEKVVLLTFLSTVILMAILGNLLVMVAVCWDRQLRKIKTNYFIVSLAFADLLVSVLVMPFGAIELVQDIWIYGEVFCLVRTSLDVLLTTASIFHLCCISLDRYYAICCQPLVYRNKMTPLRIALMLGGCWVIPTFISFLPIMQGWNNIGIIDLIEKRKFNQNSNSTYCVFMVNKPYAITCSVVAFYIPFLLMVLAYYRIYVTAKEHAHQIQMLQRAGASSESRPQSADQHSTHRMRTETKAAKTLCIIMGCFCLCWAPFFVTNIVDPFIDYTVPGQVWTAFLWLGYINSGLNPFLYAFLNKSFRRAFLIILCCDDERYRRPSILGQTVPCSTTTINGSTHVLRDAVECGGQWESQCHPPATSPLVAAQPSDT

[4] = target: T1, 5-hydroxytryptamine receptor 1A; experiment: Binding affinity to human 5HT1A receptor expressed in HEK-293 EBNA cell membranes by [3H]-8-hydroxy-DPAT radioligand binding
[5] = target: 5-hydroxytryptamine receptor 6 (Homo sapiens) (UniProt P50406); experiment: Displacement of [3H]LSD from human 5HT6 receptor expressed in HEK293 cells after 120 mins by radioligand displacement assay; type: cell-based; in short: as §1
Sequence of 5-hydroxytryptamine receptor 6 (Homo sapiens) (P50406 whole entry): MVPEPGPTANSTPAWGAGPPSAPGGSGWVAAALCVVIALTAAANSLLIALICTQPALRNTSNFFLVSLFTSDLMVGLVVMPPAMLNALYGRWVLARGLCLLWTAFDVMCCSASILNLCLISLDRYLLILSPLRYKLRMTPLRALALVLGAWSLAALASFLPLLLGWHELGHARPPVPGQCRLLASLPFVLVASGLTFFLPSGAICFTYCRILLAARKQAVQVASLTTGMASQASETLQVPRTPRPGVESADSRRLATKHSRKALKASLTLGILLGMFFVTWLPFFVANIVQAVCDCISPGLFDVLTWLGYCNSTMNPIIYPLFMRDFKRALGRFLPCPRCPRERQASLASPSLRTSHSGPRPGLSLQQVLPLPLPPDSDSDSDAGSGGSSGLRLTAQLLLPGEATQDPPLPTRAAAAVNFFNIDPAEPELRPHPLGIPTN

[6] = target: 5-hydroxytryptamine receptor 7 (Homo sapiens) (UniProt P34969); experiment: Displacement of [3H]LSD from human 5HT7 receptor expressed in HEK293 cells at 1 uM after 120 mins by scintillation counting; type: cell-based; in short: as §1
Sequence of 5-hydroxytryptamine receptor 7 (Homo sapiens) (P34969 whole entry): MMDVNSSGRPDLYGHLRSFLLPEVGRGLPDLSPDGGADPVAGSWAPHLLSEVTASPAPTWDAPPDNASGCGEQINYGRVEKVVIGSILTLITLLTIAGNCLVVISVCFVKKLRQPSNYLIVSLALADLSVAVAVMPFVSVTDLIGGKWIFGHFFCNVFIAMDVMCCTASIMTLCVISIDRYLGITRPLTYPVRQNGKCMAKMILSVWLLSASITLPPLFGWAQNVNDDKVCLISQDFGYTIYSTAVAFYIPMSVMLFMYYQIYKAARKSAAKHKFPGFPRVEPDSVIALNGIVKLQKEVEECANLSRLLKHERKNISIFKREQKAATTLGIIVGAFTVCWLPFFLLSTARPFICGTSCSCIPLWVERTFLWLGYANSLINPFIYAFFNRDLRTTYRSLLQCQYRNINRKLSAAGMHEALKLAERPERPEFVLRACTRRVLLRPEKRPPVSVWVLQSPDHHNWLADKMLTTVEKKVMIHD

[7] = target: 5-hydroxytryptamine receptor 2A (Homo sapiens) (UniProt P28223); experiment: Binding affinity to human 5HT2A receptor at 1 uM by radioligand displacement assay; in short: as §1
Sequence of 5-hydroxytryptamine receptor 2A (Homo sapiens) (P28223 whole entry): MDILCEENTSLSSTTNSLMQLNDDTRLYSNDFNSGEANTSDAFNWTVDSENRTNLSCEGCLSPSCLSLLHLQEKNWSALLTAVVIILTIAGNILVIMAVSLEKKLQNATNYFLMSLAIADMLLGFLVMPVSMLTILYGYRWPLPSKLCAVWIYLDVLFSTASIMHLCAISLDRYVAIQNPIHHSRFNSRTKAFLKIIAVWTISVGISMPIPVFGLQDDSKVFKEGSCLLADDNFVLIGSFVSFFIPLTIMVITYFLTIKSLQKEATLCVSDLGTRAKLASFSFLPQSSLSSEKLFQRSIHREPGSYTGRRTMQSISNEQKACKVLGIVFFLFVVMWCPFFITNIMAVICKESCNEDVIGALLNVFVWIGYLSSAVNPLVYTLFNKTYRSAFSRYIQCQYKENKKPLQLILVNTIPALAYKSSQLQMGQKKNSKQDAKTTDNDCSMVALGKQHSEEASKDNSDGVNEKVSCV

| Structure (SMILES) | Ki [1] [nM] | also measured |
| --- | --- | --- |
| COc1ccccc1N1CCN(CCCCN2C(=O)N3CCCC3(CCCCNS(=O)(=O)c3cccc4c(N(C)C)cccc34)C2=O)CC1 (stereo not drawn) | 11 | – |
| CN(C)S(=O)(=O)c1ccc2c(N3CCN(CCCCN4C(=O)C5CCCN5C4=O)CC3)cccc2c1 (stereo not drawn) | 98 | – |
| CN(C)c1cccc2c(S(=O)(=O)N3CCN(CCCCN4C(=O)C5CCCN5C4=O)CC3)cccc12 (stereo not drawn) | > 1000 | – |
| CN(C)S(=O)(=O)c1cccc2c(N3CCN(CCCCN4C(=O)C5CCCN5C4=O)CC3)cccc12 (stereo not drawn) | 350 | – |
| O=C1C2CCCN2C(=O)N1CCCCN1CCN(c2cccc3ccccc23)CC1 (stereo not drawn) | 2.4 | – |
| COc1ccccc1N1CCN(CCCCN2C(=O)C3CCCN3C2=O)CC1 (stereo not drawn) | 5.5 | – |
| CN(C)c1cccc2c(S(=O)(=O)NCCCCC34CCCN3C(=O)N(CCCCN3CCN(c5cccc6ccccc56)CC3)C4=O)cccc12 (stereo not drawn) | 2 | Activity [2]: > 80%; Activity [3]: inactive; Ki [4]: 38 nM; Activity [5]: inactive; Activity [6]: > 80%; Activity [7]: > 80% |
| COc1ccccc1N1CCN(CCCCN2C(=O)N3CCCC3(CCCCNCCCCCNS(=O)(=O)c3cccc4c(N(C)C)cccc34)C2=O)CC1 (stereo not drawn) | 9 | – |
| CN(C)c1cccc2c(S(=O)(=O)NCCCCCCCC34CCCN3C(=O)N(CCCCN3CCN(c5cccc6ccccc56)CC3)C4=O)cccc12 (stereo not drawn) | 5 | – |
| CN(C)S(=O)(=O)c1ccc2cccc(N3CCN(CCCCN4C(=O)C5CCCN5C4=O)CC3)c2c1 (stereo not drawn) | 2.4 | – |
| COc1ccccc1N1CCN(CCCCN2C(=O)N3CCCC3(CCCCCCCNS(=O)(=O)c3cccc4c(N(C)C)cccc34)C2=O)CC1 (stereo not drawn) | 15 | – |
| COc1ccccc1N1CCN(CCCCN2C(=O)N3CCCC3(CCNCCCCCNS(=O)(=O)c3cccc4c(N(C)C)cccc34)C2=O)CC1 (stereo not drawn) | 7 | – |

— ChEMBL document CHEMBL1781962, “Development of Fluorescent Ligands for the Human 5-HT1A Receptor” (ACS Med Chem Lett, 2010)
